Measured values taken from article PMC5014123 (Nature communications, 2015).
Like-named read-outs stand apart in the source and are kept apart here.

Tests used:
MMP-2 = assay: PrAMA inference of MMP-2 activity in PDAC cell lines; type: cell-based, human; details: Panc1_A8 cells, 1 µM, 24 hours, relative to vehicle
Outline: (§1)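 Cells were cultured in duplicate for 24 h in serum-free, phenol-red-free DMEM, and medium and sucrose-buffer membrane fractions were collected. […] Activities were inferred from fold-change cleavage rates against purified-enzyme specificity matrices, in three repeats. Panc1_A8 received 1 uM test compound for 24 h versus vehicle; AsPC-1 knockdowns were compared with shCtrl.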

ADAM8 [1] = biological target: T1, ADAM8 (Homo sapiens, UniProt P78325); assay: PrAMA inference of ADAM8 activity in PDAC cell lines; type: cell-based; details: Panc1_A8 cells, 1 µM, 24 hours, relative to vehicle
T1 sequence (P78325 17-824): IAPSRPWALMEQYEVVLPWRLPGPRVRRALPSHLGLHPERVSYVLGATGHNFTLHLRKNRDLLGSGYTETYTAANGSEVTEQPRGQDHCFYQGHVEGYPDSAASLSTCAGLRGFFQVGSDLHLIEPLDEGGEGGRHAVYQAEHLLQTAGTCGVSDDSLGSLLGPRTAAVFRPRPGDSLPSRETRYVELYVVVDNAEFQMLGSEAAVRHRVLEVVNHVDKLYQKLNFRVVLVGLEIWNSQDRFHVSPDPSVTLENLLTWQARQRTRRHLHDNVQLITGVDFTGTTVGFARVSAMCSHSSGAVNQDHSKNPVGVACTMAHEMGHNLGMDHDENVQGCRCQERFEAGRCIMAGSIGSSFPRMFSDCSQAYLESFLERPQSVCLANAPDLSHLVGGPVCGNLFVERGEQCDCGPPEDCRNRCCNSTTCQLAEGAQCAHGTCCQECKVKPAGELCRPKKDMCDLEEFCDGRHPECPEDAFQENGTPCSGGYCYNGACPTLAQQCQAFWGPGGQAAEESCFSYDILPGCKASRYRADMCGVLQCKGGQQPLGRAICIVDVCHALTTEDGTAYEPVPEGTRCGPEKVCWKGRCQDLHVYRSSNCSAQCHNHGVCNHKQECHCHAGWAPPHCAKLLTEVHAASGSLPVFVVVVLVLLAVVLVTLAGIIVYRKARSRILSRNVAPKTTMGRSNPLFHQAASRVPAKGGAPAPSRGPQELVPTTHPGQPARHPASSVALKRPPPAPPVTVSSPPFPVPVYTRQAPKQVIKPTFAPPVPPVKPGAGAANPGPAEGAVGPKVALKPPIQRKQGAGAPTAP

ADAM8 [2] = biological target: T1, ADAM8; type: cell-based
MMP-14 = assay: PrAMA inference of MMP-14 activity in PDAC cell lines; type: cell-based, human; details: Panc1_A8 cells, 1 µM, 24 hours, relative to vehicle
Outline: as §1

ADAM8 [3] = biological target: T2, ADAM8 (Homo sapiens, UniProt P78325); type: biochemical
T2 sequence (P78325 17-497): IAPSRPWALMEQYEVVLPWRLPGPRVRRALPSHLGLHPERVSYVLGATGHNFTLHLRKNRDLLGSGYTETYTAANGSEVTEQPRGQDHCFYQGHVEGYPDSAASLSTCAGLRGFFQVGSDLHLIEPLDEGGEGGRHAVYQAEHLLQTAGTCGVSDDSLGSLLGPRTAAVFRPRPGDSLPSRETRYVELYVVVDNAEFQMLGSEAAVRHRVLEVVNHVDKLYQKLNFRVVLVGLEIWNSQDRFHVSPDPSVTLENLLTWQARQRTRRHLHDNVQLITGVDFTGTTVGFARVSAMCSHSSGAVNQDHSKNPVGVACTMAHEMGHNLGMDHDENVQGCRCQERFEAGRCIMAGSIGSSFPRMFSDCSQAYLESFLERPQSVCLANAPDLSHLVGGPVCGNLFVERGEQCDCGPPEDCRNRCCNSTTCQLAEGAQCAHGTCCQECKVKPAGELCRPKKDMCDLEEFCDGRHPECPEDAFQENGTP

ERK1/2 phosphorylation = assay: Western blot of ERK1/2 phosphorylation in Panc1 cells; type: cell-based, human; details: Panc1_A8 cells; BK-1361 500 nM; U0126 10 µM
Outline: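 ERK1/2 phosphorylation in Panc1_ctrl and Panc1_A8 cell lysates was detected by western blot with antibodies against the phosphorylated kinase forms, with or without 500 nM test compound.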

Panc1_A8 cells = assay: Invasion assay of Panc1_A8 cells; type: cell-based, human; details: matrigel, 10 µM, 18h
Outline: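 Panc1_ctrl and Panc1_A8 cells were run in duplicate with the ERK1/2 inhibitor U0126 (10 uM) for 18 h. Invasiveness is expressed relative to control. Statistics were by ANOVA and Student's t-test.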

| Structure (SMILES) | MMP-2 activity (PrAMA), Panc1_A8 (MMP-2) | ADAM8 activity (PrAMA), Panc1_A8 (ADAM8 [1]) | IC50 (ADAM8 [2]) | MMP-14 activity (PrAMA), Panc1_A8 (MMP-14) | IC50 (ADAM8 [3]) | ERK1/2 phosphorylation (pERK1/2) (ERK1/2 phosphorylation) | invasion of Panc1_A8 cells (ERK1/2 inhibitor) (Panc1_A8 cells) |
| --- | --- | --- | --- | --- | --- | --- | --- |
| CNC(=O)[C@H](Cc1ccccc1)NC(=O)[C@H](CC(C)C)[C@H](CSc1cccs1)C(=O)NO [BB-94, Batimastat] | reduced | reduced | 57 ± 6 nM | reduced | – | – | – |
| CNC(=O)[C@@H](NC(=O)[C@H](CC(C)C)[C@H](O)C(=O)NO)C(C)(C)C [BB-2516, Marimastat] | – | – | 1250 ± 103 nM | – | 1050 ± 154 nM | – | – |
| N#CC(=C(/N)Sc1ccccc1N)/C(C#N)=C(/N)Sc1ccccc1N [U0126] | slight effect | not affected | – | greater effect | – | blocked ERK1/2 phosphorylation | decreased invasion |
